Data on one molecule can be found in ChEMBL document CHEMBL3856239, “Synthesis and Antiobesity Properties of 6-(4-Chlorophenyl)-3-(4-((3,3-difluoro-1-hydroxycyclobutyl)methoxy)-3-methoxyphenyl)thieno[3,2-d]pyrimidin-4(3H)-one (BMS-814580): A Highly Efficacious Melanin Concentrating Hormone Receptor 1 (MCHR1) Inhibitor” (J Med Chem, 2016).

Series [1] can be described thus: Volume of distribution at steady state in cynomolgus monkey at 1 mg/kg, iv. It counts as ADME, organism-based, Macaca fascicularis. To be noted: in vivo, read-out: Vdss. Summed up: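 Full PK in rat, dog and cynomolgus monkey. Oral arm: phosphate prodrug at 10 mg/kg parent-equivalent in Methocel:Tween80:water (0.5:0.1:99.4). Intravenous arm: parent at 1 mg/kg in PEG400:DMAC:water (70:5:25). n = 3 per species; individual Tmax values reported for dog and monkey.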

Series [2] can be described thus: Clearance in cynomolgus monkey at 1 mg/kg, iv. It counts as ADME, organism-based, Macaca fascicularis. To be noted: in vivo. Summed up: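 Rats, dogs and cynomolgus monkeys, n = 3: parent 1 mg/kg i.v. in PEG400:DMAC:water (70:5:25), or phosphate prodrug 10 mg/kg oral in Methocel:Tween80:water (0.5:0.1:99.4); plasma parent compound, Cmax, Tmax, AUC0-∞, half-life, clearance, Vss and bioavailability derived.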

A short description of series [3]: Protein binding in Sprague-Dawley rat plasma at 10 mg/kg, po qd for 4 days. It counts as ADME, organism-based. To be noted: read-out: PPB.
Series [4] is described as follows: Solubility of the compound in phosphate buffer at pH 6.4. The series is classed as physicochemical. Summed up: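 Solubility of parent compounds and prodrugs measured in 50 mM phosphate buffer, pH 6.4.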
The target of a further series is T1, Cytochrome P450 2C8 (Homo sapiens, UniProt P10632).
T1 sequence (P10632 whole entry): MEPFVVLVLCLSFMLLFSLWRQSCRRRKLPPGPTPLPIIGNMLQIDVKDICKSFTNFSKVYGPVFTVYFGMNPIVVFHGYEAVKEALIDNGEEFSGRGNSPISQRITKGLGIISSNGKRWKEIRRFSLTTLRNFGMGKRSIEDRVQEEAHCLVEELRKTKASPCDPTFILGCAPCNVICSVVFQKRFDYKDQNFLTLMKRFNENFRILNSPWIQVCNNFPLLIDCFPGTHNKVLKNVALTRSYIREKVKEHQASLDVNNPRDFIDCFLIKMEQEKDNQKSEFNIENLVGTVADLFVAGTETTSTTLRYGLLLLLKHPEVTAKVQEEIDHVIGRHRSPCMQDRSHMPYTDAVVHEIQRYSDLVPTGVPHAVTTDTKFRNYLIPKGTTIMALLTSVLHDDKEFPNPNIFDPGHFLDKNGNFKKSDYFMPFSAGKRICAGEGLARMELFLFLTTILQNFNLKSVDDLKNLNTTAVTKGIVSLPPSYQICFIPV
As to the kind of experiment: Inhibition of CYP2C8 (unknown origin). The series is classed as ADME. Summed up:
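CYP1A2, 2C8, 2C9, 2C19, 2D6 and 3A4 tested for inhibition, with 40 µM as the top tested limit.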

A further series has as its system Rattus norvegicus. The series is described as follows: Antiobesity activity in pair-fed DIO Sprague-Dawley rat model assessed as reduction in caloric intake at 1 mg/kg, po qd for 28 days relative to vehicle control. It counts as functional. On the set-up: scale not given: the % may be the effect or the level left. Put shortly:
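Obese male SD rats on diet-induced obesity, 8/group, dosed orally once daily for 28 days with phosphate prodrug (0.03–3 mg/kg parent) in 14% propylene glycol/1% Tween/85% water; rimonabant 10 mg/kg control; pair-fed groups matched to 1 and 3 mg/kg intake; body weight and food measured daily, % change versus vehicle.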

A short description of series [5]: Cardiotoxicity in anesthetized rabbit assessed as effect on mean arterial blood pressure. The series is classed as toxicity, tissue-based, Oryctolagus cuniculus. Summed up: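 Anesthetized rabbits given compound to plasma concentrations up to 38 µM; QT and QRS duration, mean arterial blood pressure and heart rate recorded.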

Turning to `COc1cc(-n2cnc3cc(-c4ccc(Cl)cc4)sc3c2=O)ccc1OCC1(O)CC(F)(F)C1`, in series [1], the Vd is 5.4 L/kg. In addition, the clearance in series [2] was 1.7 mL/min/kg. Besides, in series [3], the fraction unbound at 96 h is < 0.02. In addition, the solubility in series [4] is < 1 µg/mL. Also, on Cytochrome P450 2C8, the INH is > 40 µM. In addition, the Activity with Rattus norvegicus is given as 14.3%; in series [5], “Non-Toxic”.

Broadly, the clearance is the rate of elimination divided by the concentration. What is called solubility is the concentration that dissolves in the medium under given conditions.
